Experimental data: ChEMBL document CHEMBL3272103, “Synthesis and central nervous system evaluation of some 5-alkoxy-3H-1,4-benzodiazepin-2(1H)-ones” (J Med Chem, 1977)

Legend:
Mus musculus [1] = experiment: CNS depressant activity in mouse assessed as reduction in amphetamine-induced locomotor activity at 51.2 mg/kg, ip; format: functional; design: scale not given: the % may be the effect or the level left; settings: route intraperitoneal
Method in brief: (§1)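 Locomotor activity of mice recorded in photocell activity cages after dl-amphetamine 4.0 mg/kg ip plus test compound ip at the stated dose. Five mice per group; result given as % change in activity.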

Mus musculus [2] = experiment: CNS depressant activity in ip dosed mouse assessed as reinduction of anesthesia measured as loss of righting reflex compound administered immediately post recovery from hexobarbital anesthesia; format: functional
Mus musculus [3] = experiment: Anticonvulsant activity in ip dosed mouse assessed as inhibition of N-sulfamoylhexahydroazepine-induced seizure; format: functional
Method in brief: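 Mice dosed ip with test compound, then challenged with the convulsant N-sulfamoylhexahydroazepine; protection against seizures scored per a literature method. Ten animals per dose; ED50 derived in mg/kg ip.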

Mus musculus [4] = experiment: CNS depressant activity in ip dosed mouse assessed as ataxia; format: functional
Method in brief: (§2)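 Behavioral observation in ip-dosed mice per a modified literature method, scoring ataxia, docility or loss of righting reflex. Ten animals per dose; ED50 in mg/kg ip.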

Mus musculus [5] = experiment: CNS depressant activity in ip dosed mouse assessed as loss of righting reflex; format: functional; method in brief: as §2
Mus musculus [6] = experiment: CNS depressant activity in mouse assessed as reduction in amphetamine-induced locomotor activity at 50 mg/kg, ip; format: functional; design: scale not given: the % may be the effect or the level left; settings: route intraperitoneal
Method in brief: (§3)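 Mice given test compound ip alongside dl-amphetamine 4.0 mg/kg ip; locomotor activity recorded in photocell activity cages, five mice per group; expressed as % change in activity.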

Mus musculus [7] = experiment: CNS depressant activity in ip dosed mouse assessed as docility; format: functional; method in brief: as §2
Mus musculus [8] = experiment: CNS depressant activity in ip dosed mouse assessed as induction of neurologic deficit by rotarod test; format: functional
Method in brief: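 Rotarod test per a literature method in ip-dosed mice; failure scored as neurological deficit. Ten animals per dose; ND50 in mg/kg ip.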

[9] = Acute toxicity in ip dosed Wistar rat measured 2 hrs post dose; format: organism-based; settings: in vivo
Mus musculus [10] = experiment: CNS depressant activity in mouse assessed as reduction in amphetamine-induced locomotor activity at 100 mg/kg, ip; format: functional; design: scale not given: the % may be the effect or the level left; settings: route intraperitoneal; method in brief: as §1
Mus musculus [11] = experiment: CNS depressant activity in mouse assessed as reduction in amphetamine-induced locomotor activity at 18.8 mg/kg, ip; format: functional; design: scale not given: the % may be the effect or the level left; settings: route intraperitoneal; method in brief: as §1
Mus musculus [12] = experiment: CNS depressant activity in mouse assessed as reduction in amphetamine-induced locomotor activity at 1.5 mg/kg, ip; format: functional; design: scale not given: the % may be the effect or the level left; settings: route intraperitoneal; method in brief: as §3
Mus musculus [13] = experiment: CNS depressant activity in mouse assessed as reduction in amphetamine-induced locomotor activity at 25.6 mg/kg, ip; format: functional; design: scale not given: the % may be the effect or the level left; settings: route intraperitoneal; method in brief: as §1
Mus musculus [14] = experiment: CNS depressant activity in mouse assessed as reduction in amphetamine-induced locomotor activity at 150 mg/kg, ip; format: functional; design: scale not given: the % may be the effect or the level left; settings: route intraperitoneal; method in brief: as §1
Mus musculus [15] = experiment: CNS depressant activity in mouse assessed as reduction in amphetamine-induced locomotor activity at 75 mg/kg, ip; format: functional; design: scale not given: the % may be the effect or the level left; settings: route intraperitoneal; method in brief: as §1

| Structure (SMILES) | Activity (Mus musculus [1]) [%] | ED50 (Mus musculus [2]) [mg/kg] | ED50 (Mus musculus [3]) [mg/kg] | ED50 (Mus musculus [4]) [mg/kg] | ED50 (Mus musculus [5]) [mg/kg] | Activity (Mus musculus [6]) [%] | ED50 (Mus musculus [7]) [mg/kg] | ED50 (Mus musculus [8]) [mg/kg] | LD50 at 2 h [9] [mg/kg] | Activity (Mus musculus [10]) [%] | Activity (Mus musculus [11]) [%] | Activity (Mus musculus [12]) [%] | Activity (Mus musculus [13]) [%] | Activity (Mus musculus [14]) [%] | Activity (Mus musculus [15]) [%] |
| --- | --- | --- | --- | --- | --- | --- | --- | --- | --- | --- | --- | --- | --- | --- | --- |
| C=CCOC1=NCC(=O)N(C)c2ccc(Cl)cc21 | 55 | 54.4 | 63.9 |  |  |  |  |  |  |  |  |  |  |  |  |
| CN1C(=O)CN=C(c2ccccc2)c2cc(Cl)ccc21 [DIAZEPAM] |  | 1.6 | 1.1 | 21.9 | 8.9 | 8 | 4.1 | 5.2 |  |  |  |  |  |  |  |
| COC1=NCC(=O)N(C)c2ccc(Cl)cc21 |  | 16.5 | > 50 | 68 | 300 | 50 | 59.3 |  | > 200 |  |  |  |  |  |  |
| CN1C(=O)CNC(=O)c2cc(Cl)cc([N+](=O)[O-])c21 | 24 | > 102 | > 102 |  |  |  |  |  |  |  |  |  |  |  |  |
| CC(OC1=NCC(=O)N(C)c2ccc(Cl)cc21)C(F)(F)F (configuration not stated) |  | > 200 | 100 | 250 | 288 |  | 130 | 123 | 300 | 73 |  |  |  |  |  |
| CCCOC1=NCC(=O)N(C)c2ccc(Cl)cc21 | 50 | 19.2 | 38.2 | 52.5 | 78.1 |  | 93.1 |  | > 400 |  |  |  |  |  |  |
| CN1C(=O)CN=C(OCC(F)(F)F)c2cc(Cl)ccc21 | 48 | > 102 | > 102 |  |  |  |  |  |  |  |  |  |  |  |  |
| CN1C(=O)CNC(=O)c2cc(Cl)ccc21 |  | 39.4 | > 100 |  |  |  |  |  |  | 75 |  |  |  |  |  |
| CCOC1=NCC(=O)N(C)c2ccc([N+](=O)[O-])cc21 | 27 | 9 | 87.8 | 42.5 | 37.5 |  | 11.3 | 15.8 | 600 |  |  |  |  |  |  |
| CN1C(=O)CN=C(Oc2ccccc2)c2cc(Cl)ccc21 | 68 | > 102 | 50.1 |  |  |  |  |  |  |  |  |  |  |  |  |
| CN1C(=O)CN=C(OCCBr)c2cc(Cl)ccc21 |  | > 102 | > 102 |  |  |  |  |  |  |  |  |  |  |  |  |
| CCOC1=NCC(=O)N(C)c2ccc(Cl)cc21 |  | 2.9 | 35.2 | 45.3 | 39.3 |  | 42.8 | 68.5 | 300 |  | 93 |  |  |  |  |
| Cc1cc(Cl)ccc1OC1=NCC(=O)N(C)c2ccc(Cl)cc21 | 36 | > 102 | > 102 |  |  |  |  |  |  |  |  |  |  |  |  |
| CCOC1=NCC(=O)N(C)c2ccc(C)cc21 | 44 | 18.4 | > 102 | 133 | 141 |  | 137 | 87.6 | 300 |  |  |  |  |  |  |
| CN1C(=O)CNC(=O)c2cc([N+](=O)[O-])ccc21 | 51 | > 102 | > 102 |  |  |  |  |  |  |  |  |  |  |  |  |
| O=C1CN=C(c2ccccc2)c2cc([N+](=O)[O-])ccc2N1 [NITRAZEPAM] |  | 0.8 | 1 | 1.5 | 1.5 |  | 1.5 | 0.5 | 733 |  |  | 50 |  |  |  |
| CN1C(=O)CN=C(OCC(Cl)Cl)c2cc(Cl)ccc21 |  | 143 | 128 |  |  |  |  |  |  |  |  |  |  |  |  |
| CN1C(=O)CNC(=O)c2ccc(Cl)cc21 | 30 | > 102 | > 102 |  |  |  |  |  |  |  |  |  |  |  |  |
| Cc1ccc2c(c1)C(=O)NCC(=O)N2C | 62 | > 102 | > 102 |  |  |  |  |  |  |  |  |  |  |  |  |
| C#CCOC1=NCC(=O)N(C)c2ccc(Cl)cc21 |  | 22.9 | > 25 | 22.7 | 28.5 |  | 20.8 |  | 138 |  |  |  | 44 |  |  |
| CCOC1=NCC(=O)N(C)c2c1cc(Cl)cc2[N+](=O)[O-] | 19 | > 102 | > 102 |  |  |  |  |  |  |  |  |  |  |  |  |
| CCOC1=NCC(=O)N(c2ccccc2)c2ccc(Cl)cc21 |  | > 150 | > 150 | 300 | 300 |  | 300 |  | 650 |  |  |  |  | 50 |  |
| CN1C(=O)CN=C(Oc2ccccc2F)c2cc(Cl)ccc21 | 45 | > 200 | > 200 | 240 | 428 |  | 240 | 146 | 650 |  |  |  |  |  |  |
| CCOC1=NCC(=O)N(CC)c2ccc(Cl)cc21 |  | 21.8 | > 75 | 100 | 600 |  | 100 |  | 600 |  |  |  |  |  | 5 |
| CCOC1=NCC(=O)N(C)c2cc(Cl)ccc21 | 50 | 38.4 | 29.9 | 67.7 | 74.4 |  | 56.5 | 61.8 | 600 |  |  |  |  |  |  |
